# Tests used:
# [1] = Aqueous solubility of the compound at pH 6.8 after 20 hrs by HPLC analysis; assay type: physicochemical; details: buffer; for solubility at 20 h: pH 6.8; for solubility: pH 6.8, 20 h, 20 h
# MDR1 = test: (§1) Apparent permeability from apical to basolateral side in pig LLC-PK1 cells expressing MDR1 after 2 hrs by LC-MS/MS analysis; assay type: ADME, cell-based, Sus scrofa; details: LLC-PK1
# Procedure, shortened: (§2)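 Transport in LLC-PK1 cells and in LLC-GA5-COL150 cells (LLC-PK1 transfected with human MDR1). Papp = amount transported divided by initial donor concentration. Efflux ratio compares the Papp of the two directions (BA/AB).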
# [2] = Ratio of brain to plasma in ddY mouse at 1 mg/kg, iv by LC-MS analysis; assay type: ADME, organism-based; set-up: dose 1 mg/kg, route intravenous; details: read-out: BPR
# [3] = target: T1, Sodium- and chloride-dependent glycine transporter 1 (Rattus norvegicus, UniProt P28572); test: Displacement of [3H]glycine from GlyT1 in rat C6 glioma cells incubated for 30 mins prior to substrate addition measured after 10 mins by scintillation counting analysis; assay type: cell-based
# T1 sequence (P28572 whole entry): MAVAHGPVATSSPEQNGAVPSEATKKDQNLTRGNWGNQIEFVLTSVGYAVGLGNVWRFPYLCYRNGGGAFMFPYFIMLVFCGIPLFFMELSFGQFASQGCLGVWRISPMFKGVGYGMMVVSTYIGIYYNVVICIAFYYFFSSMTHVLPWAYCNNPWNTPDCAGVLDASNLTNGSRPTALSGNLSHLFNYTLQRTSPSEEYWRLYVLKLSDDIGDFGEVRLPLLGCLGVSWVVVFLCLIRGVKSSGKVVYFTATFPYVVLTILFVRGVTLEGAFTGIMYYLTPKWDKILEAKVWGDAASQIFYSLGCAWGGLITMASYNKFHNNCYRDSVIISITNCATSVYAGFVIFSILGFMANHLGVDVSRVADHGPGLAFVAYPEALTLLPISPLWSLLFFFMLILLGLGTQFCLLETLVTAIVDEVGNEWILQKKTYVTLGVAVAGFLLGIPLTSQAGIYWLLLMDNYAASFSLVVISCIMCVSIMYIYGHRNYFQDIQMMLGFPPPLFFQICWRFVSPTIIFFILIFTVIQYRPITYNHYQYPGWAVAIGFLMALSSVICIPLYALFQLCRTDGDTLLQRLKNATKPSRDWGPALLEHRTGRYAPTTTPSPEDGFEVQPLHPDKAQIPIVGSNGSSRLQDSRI
# [4] = Intrinsic clearance in ddY mouse liver microsomes by LC-MS/MS analysis; assay type: ADME, Microsome; details: read-out: CLH
# Procedure, shortened: (§3)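 Liver microsome CLint was run in duplicate.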
# [5] = Intrinsic clearance in human liver microsomes after 30 mins by LC-MS/MS analysis; assay type: ADME, Microsome; details: read-out: CLH; procedure, shortened: as §3
# [6] = Lipophilicity, log D of the compound at pH 7.4; assay type: physicochemical; details: buffer
# [7] = target: T2, Sodium- and chloride-dependent glycine transporter 2 (Rattus norvegicus, UniProt P58295); test: Displacement of [3H]glycine from GlyT2 in Wistar rat brainstem cells after 10 mins by scintillation counting analysis; assay type: cell-based
# T2 sequence (P58295 whole entry): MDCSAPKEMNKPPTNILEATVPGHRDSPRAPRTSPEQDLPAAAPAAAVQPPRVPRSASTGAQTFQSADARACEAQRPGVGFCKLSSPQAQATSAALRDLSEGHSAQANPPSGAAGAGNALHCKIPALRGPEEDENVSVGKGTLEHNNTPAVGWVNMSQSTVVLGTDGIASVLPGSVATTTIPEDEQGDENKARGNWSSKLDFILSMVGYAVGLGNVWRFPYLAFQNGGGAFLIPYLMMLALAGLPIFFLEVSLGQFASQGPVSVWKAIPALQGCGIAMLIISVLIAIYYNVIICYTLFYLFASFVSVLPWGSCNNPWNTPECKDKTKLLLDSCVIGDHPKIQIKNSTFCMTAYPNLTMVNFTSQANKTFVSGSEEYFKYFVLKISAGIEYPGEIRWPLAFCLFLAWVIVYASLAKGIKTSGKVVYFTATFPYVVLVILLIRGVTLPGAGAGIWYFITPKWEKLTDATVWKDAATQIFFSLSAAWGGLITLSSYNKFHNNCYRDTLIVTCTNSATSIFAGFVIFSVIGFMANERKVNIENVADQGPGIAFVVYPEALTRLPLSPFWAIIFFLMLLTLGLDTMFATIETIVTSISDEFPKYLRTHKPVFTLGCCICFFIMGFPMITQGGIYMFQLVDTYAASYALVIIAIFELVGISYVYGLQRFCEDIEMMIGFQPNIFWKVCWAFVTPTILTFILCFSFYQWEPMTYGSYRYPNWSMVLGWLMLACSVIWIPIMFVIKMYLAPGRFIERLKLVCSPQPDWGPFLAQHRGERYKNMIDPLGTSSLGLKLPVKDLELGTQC
# [8] = AUC in ddY mouse at 3 mg/kg, po by LC/MS analysis; assay type: ADME, organism-based; set-up: dose 3 mg/kg, route oral; details: plasma
# Procedure, shortened: (§4)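 Single dose given iv at 1 mg/kg or po at 3 mg/kg; each value is the mean of n = 3 measurements.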
# [9] = AUC in ddY mouse at 1 mg/kg, iv by LC/MS analysis; assay type: ADME, organism-based; set-up: dose 1 mg/kg, route intravenous; details: plasma; procedure, shortened: as §4
# [10] = AUC in cynomolgus monkey at 3 mg/kg, po by LC/MS analysis; assay type: ADME, organism-based, Macaca fascicularis; set-up: dose 3 mg/kg, route oral; details: plasma; procedure, shortened: as §4
# [11] = Plasma clearance in ddY mouse at 1 mg/kg, iv by LC/MS analysis; assay type: ADME, organism-based; set-up: dose 1 mg/kg, route intravenous; procedure, shortened: as §4
# [12] = Cmax in ddY mouse at 3 mg/kg, po by LC/MS analysis; assay type: ADME, organism-based; set-up: dose 3 mg/kg, route oral; details: in vivo; procedure, shortened: as §4
# [13] = Oral bioavailability in ddY mouse at 3 mg/kg by LC/MS analysis; assay type: ADME, organism-based; details: in vivo; procedure, shortened: as §4
# LLC-PK1 = test: as §1; assay type: ADME, cell-based, Sus scrofa; details: llc-pk1, 2 h, 2 h; procedure, shortened: as §2
# [14] = Volume of distribution at steady state in cynomolgus monkey at 1 mg/kg, iv by LC/MS analysis; assay type: ADME, organism-based, Macaca fascicularis; set-up: dose 1 mg/kg, route intravenous; details: in vivo, read-out: Vdss
# Procedure, shortened: (§5)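 Single intravenous dose as a pharmacokinetic study, with each parameter reported as the mean of n = 3 measurements.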
# [15] = Volume of distribution at steady state in ddY mouse at 1 mg/kg, iv by LC/MS analysis; assay type: ADME, organism-based; set-up: dose 1 mg/kg, route intravenous; details: in vivo, read-out: Vdss; procedure, shortened: as §5
# [16] = Half life in cynomolgus monkey at 1 mg/kg, iv by LC/MS analysis; assay type: ADME, organism-based, Macaca fascicularis; set-up: dose 1 mg/kg, route intravenous; details: in vivo; procedure, shortened: as §4
# [17] = Half life in ddY mouse at 1 mg/kg, iv by LC/MS analysis; assay type: ADME, organism-based; set-up: dose 1 mg/kg, route intravenous; details: in vivo; procedure, shortened: as §4
# [18] = Intrinsic clearance in cynomolgus monkey liver microsomes after 30 mins by LC-MS/MS analysis; assay type: ADME, Macaca fascicularis, Microsome; details: read-out: CLH; procedure, shortened: as §3
# [19] = Cmax in cynomolgus monkey at 3 mg/kg, po by LC/MS analysis; assay type: ADME, organism-based, Macaca fascicularis; set-up: dose 3 mg/kg, route oral; details: in vivo; procedure, shortened: as §4
# [20] = AUC in cynomolgus monkey at 1 mg/kg, iv by LC/MS analysis; assay type: ADME, organism-based, Macaca fascicularis; set-up: dose 1 mg/kg, route intravenous; details: plasma; procedure, shortened: as §4
# [21] = Oral bioavailability in cynomolgus monkey at 3 mg/kg by LC/MS analysis; assay type: ADME, organism-based, Macaca fascicularis; details: in vivo; procedure, shortened: as §4
# [22] = Plasma clearance in cynomolgus monkey at 1 mg/kg, iv by LC/MS analysis; assay type: ADME, organism-based, Macaca fascicularis; set-up: dose 1 mg/kg, route intravenous; procedure, shortened: as §4
# [23] = target: T3, Sodium- and chloride-dependent glycine transporter 1 (Rattus norvegicus) (UniProt P28572); details: C6 glioma, 10 uM
# T3 sequence (whole entry): T1 sequence (P28572 whole entry)
compound,measurement,setting,value
CCc1nnc(-c2ccc(-c3ccccc3)cc2)n1-c1ccccc1F,solubility at 20 h,[1],< 1 µM
CCc1nnc(-c2ccc(-c3ccccc3)nc2)n1-c1cccc(C#N)c1C,Papp A→B at 2 h,MDR1,29.6 ×10⁻⁶ cm/s
same,Kp,[2],0.7
same,solubility,[1],98 µM
CCc1nnc(-c2ccc(-c3ccccc3)nc2)n1-c1ccccc1F,solubility at 20 h,[1],31 µM
Cc1nnc(-c2ccc(-c3ccncc3)cc2)n1-c1ccccc1F,IC50,[3],5.9 µM
Cc1nnc(-c2ccc(-c3cccnc3)cc2)n1-c1ccccc1F,IC50,[3],7 µM
CCc1nnc(-c2ccc(-c3ccccc3)cc2)n1-c1cccc(Br)c1C,IC50,[3],2.2 µM
CCc1nnc(-c2ccc(-c3ccccc3)cc2)n1-c1cccc(C(=O)OC)c1C,IC50,[3],5.1 µM
CCc1nnc(-c2ccc(-c3ccccc3)cc2)n1-c1cccc(CC#N)c1C,IC50,[3],2.8 µM
CCc1nnc(-c2ccc(-c3ccccc3)cc2)n1-c1cccc(C#N)c1C,CLint scaled,[4],> 1000 mL/min/kg
same,CLint scaled,[5],126 mL/min/kg
same,Papp A→B at 2 h,MDR1,27.5 ×10⁻⁶ cm/s
same,logD,[6],4.1
same,solubility at 20 h,[1],< 1 µM
Cc1nnc(-c2ccc(-c3ccccn3)cc2)n1-c1ccccc1F,IC50,[3],0.86 µM
same,IC50,[7],1.6 µM
CCc1nnc(C2CCN(c3ccccc3)CC2)n1-c1ccccc1F,IC50,[3],6.6 µM
CCc1nnc(-c2ccc(-c3ccccc3)cc2)n1-c1cccc(Cl)c1C,IC50,[3],2.2 µM
CCc1nnc(-c2ccc(-c3ccccc3)cc2)n1-c1cccc(C(N)=O)c1C,IC50,[3],3.9 µM
CCc1nnc(-c2ccc(-c3ccccc3)cc2)n1-c1cccc(N(C)C)c1C,IC50,[3],3.1 µM
CCc1nnc(N2CCN(c3ccccc3)CC2)n1-c1ccccc1F,IC50,[3],2.6 µM
CCc1nnc(-c2ccc(-c3ccccc3)cc2)n1-c1cccc2cnccc12,CLint scaled,[4],> 1000 mL/min/kg
same,CLint scaled,[5],374 mL/min/kg
same,Papp A→B at 2 h,MDR1,25.6 ×10⁻⁶ cm/s
same,logD,[6],4.1
same,solubility at 20 h,[1],5 µM
CCc1nnc(-c2ccc(-c3ccccc3)cc2)n1-c1cccc(CN(C)C)c1C,IC50,[3],29 µM
CCc1nnc(-c2ccc(-c3ccccc3)nc2)n1-c1cccc(C#N)c1C (atropisomer R),AUC,[8],235 ng·h/mL
same,AUC,[9],248 ng·h/mL
same,AUC,[10],522 ng·h/mL
same,clearance,[11],67 mL/min/kg
same,CLint scaled,[4],787 mL/min/kg
same,Cmax,[12],319 ng/mL
same,CLint scaled,[5],55 mL/min/kg
same,bioavailability,[13],32%
same,Papp,LLC-PK1,35.4 ×10⁻⁶ cm/s
same,Vd,[14],3.4 L/kg
same,Vd,[15],1 L/kg
same,half-life,[16],2.4 h
same,logD,[6],3
same,half-life,[17],0.22 h
same,CLint scaled,[18],162 mL/min/kg
same,Cmax,[19],141 ng/mL
same,AUC,[20],875 ng·h/mL
same,solubility,[1],95 µM
same,bioavailability,[21],23%
same,clearance,[22],21 mL/min/kg
CCc1nnc(-c2ccc(-c3ccccc3)cc2)n1-c1cccc(C(F)(F)F)c1C,IC50,[3],> 10 µM
same,inhibition,[23],38%
CCc1nnc(-c2ccc(-c3ccccc3)nc2)n1-c1cccc(C#N)c1C (atropisomer S),solubility at 20 h,[1],94 µM
CCc1nnc(-c2ccc(-c3ccccc3)cc2)n1-c1cccc(COC)c1C,IC50,[3],2.4 µM
CCc1nnc(N2CCC(c3ccccc3)CC2)n1-c1ccccc1F,IC50,[3],3.7 µM
